Rows were chosen to be rich in hits. Some 3.7% of all compounds tested hit in one or more screens of this group.
MT stabilize HCS = microtubule stabilizers in HeLa cells; HeLa tubulin immunostaining HCS, 24 h; share of cells brighter than vehicle mean+2SD; % tubulin-high responders, % at 10 µM; 200,000 compounds, 0.83% hits;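 active = plate Z-score above 3 for both tubulin-high and condensed-nucleus cell shares, with cell loss under 80%, at 10 µM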;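 note: anti alpha tubulin signal scored within the nucleus-defined area of each cell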
ROMK mod = human ROMK K+ channel modulation, primary screen. Tet-inducible ROMK, thallium flux fluorescence; actives lie on both sides. B-score at 10 µM. AID 1918. 130,000 compounds, 2% hits;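 active = signal ratio slope over the read window, or its plate-corrected B-score, at least 3 SD from the plate mean, either direction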;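 note: B-score of the F/F0 ratio slope over 7 to 12 s after thallium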
Target sequence (P48048 whole entry, looked up): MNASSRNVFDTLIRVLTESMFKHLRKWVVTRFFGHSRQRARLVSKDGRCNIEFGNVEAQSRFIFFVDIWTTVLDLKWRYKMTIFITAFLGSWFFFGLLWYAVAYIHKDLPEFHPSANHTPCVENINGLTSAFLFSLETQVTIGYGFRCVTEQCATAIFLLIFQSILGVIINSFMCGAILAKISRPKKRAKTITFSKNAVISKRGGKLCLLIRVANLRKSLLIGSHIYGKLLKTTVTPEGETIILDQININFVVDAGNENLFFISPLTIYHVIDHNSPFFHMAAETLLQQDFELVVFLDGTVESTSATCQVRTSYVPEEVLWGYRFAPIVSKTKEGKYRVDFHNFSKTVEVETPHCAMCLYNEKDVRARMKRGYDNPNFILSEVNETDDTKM
b-catenin transl = alters nuclear translocation of beta-catenin in HeLa cells; AID 1665; 190,000 compounds, 0.3% hits; nuclear translocation activity, % at 5 µM; immunofluorescence imaging;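 active = nuclear translocation activity above 50% at 5 µM, with a well cell count of 50 or more; inconclusive = wells under 50 cells across six images, flagged as toxic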;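 note: per-cell ratio of nuclear to cytoplasmic median beta-catenin stain intensity; plate controls were DMSO negative control for no effect and GSK-3 inhibitor IX positive control for full effect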
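assay system = human HeLa cells, endogenous beta-catenin | times = compound treatment 24 h, 37°C, 5% CO2 | detection = Anti-beta-catenin immunofluorescence on PFA-fixed, Triton-permeabilized cells, DAPI nuclei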
KCC2 mod = modulates chloride dependent transport by human KCC2; Q9H2X9; KCC2 cells, thallium flux FluoZin-2 fluorescence; B-score of Tl+ flux slope (higher = more flux/activation; lower = inhibition) at 10 µM; 190,000 compounds, 2.2% hits; AID 1456;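 active = thallium flux slope and its plate-corrected score both differing from the plate sample mean at a set confidence after two filtering rounds, in either direction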;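 note: slope of fluorescence scaled to starting intensity during 10 to 20 s after thallium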
Redox H2O2 prof = compounds producing H2O2 with reducing agent – biochemical, NIH compound library profiling, artefact control for MLSCN library redox annotation, primary screen; DTT-dependent redox cycling H2O2, phenol red/HRP absorbance; 100% = 100 µM peroxide control, 0% = buffer; activation, % at 10 µM; 200,000 compounds, 0.03% hits;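 active = activation of at least 50% relative to the plate's high and low controls in the primary single-dose screen; inactive = activation below 50%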;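 note: compound incubated with DTT at 0.8 mM final as the reducing agent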
ROMK hit retest = confirmation of human ROMK potassium channel modulators; shares compounds with ROMK mod; ROMK thallium flux, fluorescence ratio; hits give low values; normalized thallium flux (F/F0 slope) at 10 µM; 3,000 compounds, 54% hits; AID 1917;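 active = Flux at 10 µM at least 3 SD below or above vehicle control mean in one or both replicates; inconclusive = no clear call, values can overlap the other calls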
Numbers without * were called inactive; ? = inconclusive; nt = no result given.

SMILES | MT stabilize HCS | ROMK mod | b-catenin transl | KCC2 mod | Redox H2O2 prof | ROMK hit retest
C=CCN(CC=C)C(=O)c1ccc(OC2CCN(Cc3ccccn3)CC2)cc1 | 2 | 0.69 | -1 | 0.89 | 0 | nt
CC(C)c1ccc(NC(=O)C(c2ccccc2)N2CC(=O)Nc3ccccc32)cc1 (stereo not drawn) | 5 | 1.9* | 2 | 0.13 | 2 | 0.079
O=C(NCc1csc(-c2ccccc2)n1)c1ccco1 | 3 | nt | 1 | -1.4 | 2 | nt
Cc1ccc(NS(=O)(=O)c2cc([N+](=O)[O-])ccc2NNC(=S)Nc2cc(C)ccc2C)c(C)c1 | 8 | nt | -1 | -0.61 | -1 | 0.064*
O=C(/C=C/c1ccccc1)CC(O)(c1ccccc1)C(F)(F)F (stereo not drawn) | 1 | -4.8* | nt | -0.63 | 0 | 0.052*
COCCOC(=O)c1c(NC(=O)CN2c3ccccc3CC2C)sc(C(N)=O)c1C (stereo not drawn) | 5 | 2.2* | 0 | -1.9 | -3 | ?
c1coc(-c2nn3c(-c4ccco4)nnc3s2)c1 | 3 | -0.32 | -2 | 0.055 | 2 | nt
CC1(C)Cc2nc3oc4c(=O)n(CC(=O)Nc5ccccc5)cnc4c3cc2CO1 | 3 | nt | -2 | 0.66 | 0 | nt
CSc1ccccc1NC(=O)Nc1cccc(Cl)c1C | 2 | -1.1 | 0 | -0.088 | -2 | nt
Cc1cc2nnc(SCC(=O)N3CCCCC3)n2c(N)n1 | 2 | 1.3* | -1 | 0.82 | 0 | 0.083
COc1ccc(NC(=O)C2CCCN(S(=O)(=O)c3cccc4nonc34)C2)cc1OC (stereo not drawn) | 4 | -0.77 | -2 | -0.41 | 1 | nt
Cc1ccc(NC(=O)c2cc(S(=O)(=O)N3CCOCC3)c(Br)s2)cc1 | 6 | nt | 0 | -0.65 | 0 | 0.081
Nc1c(C(=O)N/N=C/c2ccc(OCc3ccccc3)cc2)cnn1-c1ccccc1 | nt | -13* | 1 | 2.3 | nt | 0.075
COc1cc(C2c3c(oc4ccccc4c3=O)C(=O)N2c2nccs2)ccc1O (stereo not drawn) | nt | 0.2 | 0 | 0.43 | nt | nt
COc1ccc(C(=O)c2no[n+]([O-])c2C(=O)c2ccc(OC)cc2)cc1 | 5 | nt | 5 | -0.39 | -1 | ?
COCc1cc(C)nc(SCC[N+](C)(C)CC(=O)Nc2cccc(C(F)(F)F)c2)c1C#N | 4 | -2.6* | 4 | -0.052 | -1 | 0.059*
COc1ccc(C)c2sc(NNC(=O)COc3ccccc3)nc12 | 2 | -1 | -1 | 0.45 | 0 | nt
CN(Cc1cnccn1)Cc1ccccc1OCC(O)CN1CCc2ccccc2C1 (stereo not drawn) | 2 | -0.062 | -1 | nt | -1 | nt
COc1ccc(NC(=O)C(=O)NCCN2CCN(C(=O)c3ccco3)CC2)cc1 | 2 | 0.45 | -1 | -0.8 | -1 | nt
c1ccc2c(c1)CC1(CCCC1)N=C2N1CCOCC1 | nt | 0.13 | 0 | 0.24 | nt | nt
CCCN(CCC)C1=N/C(=C\c2ccco2)C(=O)N1c1ccccc1 | 2 | 0.57 | -5 | -0.29 | -2 | nt
CCOC(=O)c1cc2cc(OC)ccc2[nH]1 | 3 | -1.2 | -4 | -0.045 | 1 | 0.072
CN(/C=C/C(=C/C=[N+](C)c1ccccc1)OCCCS(=O)(=O)[O-])c1ccccc1 | 4 | -3.5* | -2 | 0.4 | 1 | 0.056*
COc1ccc(-n2c(N)c(C(=O)NCC3CCCO3)c3nc4ccccc4nc32)c(OC)c1 (stereo not drawn) | 3 | nt | 1 | nt | 2 | nt
Cc1ccc(S(=O)(=O)N2CCC(=O)N(C(COCc3ccc(Cl)cc3)Cc3ccccc3)CC2)cc1 (stereo not drawn) | 2 | -4.4* | nt | -3.3 | 1 | ?
SMILES | MT stabilize HCS | ROMK mod | b-catenin transl | KCC2 mod | Redox H2O2 prof | ROMK hit retest
CN(C)c1nc(C=C(C#N)C#N)c(Cl)n1-c1ccc(F)cc1 | 3 | -3.9* | 0 | -0.091 | -1 | 0.059*
CCCn1c(NC(=O)c2ccc(Br)cc2)nc2ccccc21 | 2 | -0.037 | nt | 1.1 | 0 | nt
COC(=O)/C=C1/SC(=NC(=O)c2ccc(F)cc2)NC1=O | nt | nt | -1 | 0.84 | nt | 0.048*
O=C(/C=C/c1ccco1)Nc1sc2c(c1C(=O)O)CCC2 | 2 | nt | 2 | nt | 2 | nt
Cc1ccc(C)c(Nc2nc3nonc3nc2N2CCOCC2)c1 | 3 | -3.5* | 0 | -0.44 | 2 | ?
CCN1C(=O)/C(=C/c2cc(C)n(C)c2C)SC1=Nc1ccc(OC)cc1 | 4 | 0.65 | nt | 1 | 0 | nt
